One assay relates to COP1 WD40 domain. The assay can be described thus: Flag-immunoprecipitation. Format: cell-based, human. The settings on record: 293T cells; anti-Flag IP, western blot anti-COP1; Figure 1C lanes 6–8. Background: A western blot detects proteins with antibodies after separation by electrophoresis.
In assay [1] the test system is STK40 kinase-homology domain (aa 22–339). The assay can be described thus: Thermal shift assay. Particulars: summary statement (Highlights). Format: binding, human.
The test system of assay [2] is partially purified full-length STK40. Particulars: single ATP concentration (0.2mM); ref Murphy et al., 2014; cited from earlier work.
Assay [3] has as its target T1, purified human COP1 WD40 β propeller (386-731) (human, UniProt Q8NHY2 386-731). The assay can be described thus: fluorescence polarisation.
Assay [4] has as its target COP1 WD40 domain (386–731). Format: binding, human. The settings on record: same competition assay; 25 nM FITC-peptide, 1500 nM COP1 WD40 (386–731).
For assay [5], the target named is T1, purified human COP1 WD40 β propeller …. The assay can be described thus: fluorescence polarisation. The source holds these as a separate data set.
The test system of the next assay is endogenous COP1. In words: Flag-immunoprecipitation in 293T cells: endogenous COP1. Format: cell-based, human. Particulars: anti-Flag IP, western blot anti-COP1, Figure 1C, black arrow. The procedure, abridged: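 Human 293T cells grown in standard medium were transiently transfected with Flag-tagged STK40 constructs in pcDNA3.0 plus COP1 in pTriEx1.1. Lysates and eluates were run on 4–20% gradient gels and immunoblotted for Flag and COP1.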

Ends that are not written are not given here. * marks the point of attachment. FITC = O=C1OC2(c3ccc(O)cc3Oc3cc(O)ccc32)c2ccc(NC(=S)*)cc21

T1 sequence (Q8NHY2 386-731): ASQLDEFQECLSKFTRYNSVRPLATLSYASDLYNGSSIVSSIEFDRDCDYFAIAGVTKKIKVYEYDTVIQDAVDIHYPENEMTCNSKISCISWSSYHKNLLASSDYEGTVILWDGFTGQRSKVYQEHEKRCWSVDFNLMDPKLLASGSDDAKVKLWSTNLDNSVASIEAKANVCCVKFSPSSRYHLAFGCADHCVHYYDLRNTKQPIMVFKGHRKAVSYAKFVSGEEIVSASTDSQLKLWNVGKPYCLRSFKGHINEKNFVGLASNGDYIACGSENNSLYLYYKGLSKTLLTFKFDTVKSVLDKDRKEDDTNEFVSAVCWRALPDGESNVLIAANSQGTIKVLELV

As to “SSLSGPLQVVPDI [12 residue peptide fused to GFP]”, the “association with / recovery of COP1 WD40 domain” value with COP1 WD40 domain is recorded as “recovers the COP1 WD40 domain, but less efficiently than full-length STK40”.
`Nc1ncnc2c1ncn2[C@@H]1O[C@H](COP(=O)(O)OP(=O)(O)OP(=O)(O)O)[C@@H](O)[C@H]1O` [ATP]: the “ATP binding by STK40 kinase homology domain” value in assay [1] is on record as “does not bind ATP”. Also, the “ATP binding by full-length STK40” value in assay [2] is reported as “no ATP binding”.

B1: purified STK40 KHD+20 (22-359) (domain or fragment, human, UniProt Q8N2I9 22-359, looked up)
chain: SGISGNNAKRAGPFILGPRLGNSPVPSIVQCLARKDGTDDFYQLKILTLEERGDQGIESQEERQGKMLLHTEYSLLSLLHTQDGVVHHHGLFQDRTCEIVEDTESSRMVKKMKKRICLVLDCLCAHDFSDKTADLINLQHYVIKEKRLSERETVVIFYDVVRVVEALHQKNIVHRDLKLGNMVLNKRTHRITITNFCLGKHLVSEGDLLKDQRGSPAYISPDVLSGRPYRGKPSDMWALGVVLFTMLYGQFPFYDSIPQELFRKIKAAEYTIPEDGRVSENTVCLIRKLLVLDPQQRLAAADVLEALSAIIASWQSLSSLSGPLQVVPDIDDQMSNAD
The molecule B1 showed a Ki in assay [3] of 1.2 ± 0.1 µM.

B2: KHD containing a C-terminal extension of 20 amino acids: KHD containing a C-terminal extension of 20 amino acids encompassing the COP1-binding peptide (protein)
chain: SGISGNNAKRAGPFILGPRLGNSPVPSIVQCLARKDGTDDFYQLKILTLEERGDQGIESQEERQGKMLLHTEYSLLSLLHTQDGVVHHHGLFQDRTCEIVEDTESSRMVKKMKKRICLVLDCLCAHDFSDKTADLINLQHYVIKEKRLSERETVVIFYDVVRVVEALHQKNIVHRDLKLGNMVLNKRTHRITITNFCLGKHLVSEGDLLKDQRGSPAYISPDVLSGRPYRGKPSDMWALGVVLFTMLYGQFPFYDSIPQELFRKIKAAEYTIPEDGRVSENTVCLIRKLLVLDPQQRLAAADVLEALSAIIASWQSLSSLSGPLQVVPDIDDQMSNAD
modifications: left off: His tag, N-terminal, cleaved
As for B2, the “apparent Ki relative to isolated STK40 peptide (in words)” value in assay [4] was “lower apparent Ki than the isolated peptide”.
With {FITC}-SSLSGPLQVVPD [STK40 peptide FITC-SSLSGPLQVVPD], the Kd in assay [5] stood at 3.1 ± 0.6 µM.

B3: Full-length STK40: N-terminal Flag-tagged full-length STK40 (FLAG, HA tags in HeLa tandem IP) (protein)
chain: MKRRASDRGAGETSARAKALGSGISGNNAKRAGPFILGPRLGNSPVPSIVQCLARKDGTDDFYQLKILTLEERGDQGIESQEERQGKMLLHTEYSLLSLLHTQDGVVHHHGLFQDRTCEIVEDTESSRMVKKMKKRICLVLDCLCAHDFSDKTADLINLQHYVIKEKRLSERETVVIFYDVVRVVEALHQKNIVHRDLKLGNMVLNKRTHRITITNFCLGKHLVSEGDLLKDQRGSPAYISPDVLSGRPYRGKPSDMWALGVVLFTMLYGQFPFYDSIPQELFRKIKAAEYTIPEDGRVSENTVCLIRKLLVLDPQQRLAAADVLEALSAIIASWQSLSSLSGPLQVVPDIDDQMSNADSSQEAKVTEECSQYEFENYMRQQLLLAEEKSSIHDARSWVPKRQFGSAPPVRRLGHDAQPMTSLDTAILAQRYLRK
modifications: left off: Flag, N-terminal, kept
In the case of B3, the “immunoprecipitation with endogenous COP1” value in the assay on endogenous COP1 is given as “immunoprecipitates with endogenous COP1”.

B4: KHD: construct of STK40 containing only the central kinase homology domain (KHD) (protein)
chain: SGISGNNAKRAGPFILGPRLGNSPVPSIVQCLARKDGTDDFYQLKILTLEERGDQGIESQEERQGKMLLHTEYSLLSLLHTQDGVVHHHGLFQDRTCEIVEDTESSRMVKKMKKRICLVLDCLCAHDFSDKTADLINLQHYVIKEKRLSERETVVIFYDVVRVVEALHQKNIVHRDLKLGNMVLNKRTHRITITNFCLGKHLVSEGDLLKDQRGSPAYISPDVLSGRPYRGKPSDMWALGVVLFTMLYGQFPFYDSIPQELFRKIKAAEYTIPEDGRVSENTVCLIRKLLVLDPQQRLAAADVLEALSAIIASWQSLS
modifications: left off: His tag, N-terminal, cleaved
Regarding B4, the “association with / recovery of COP1 WD40 domain” value in the assay on COP1 WD40 domain is reported as “unable to recover detectable quantities of the COP1 WD40 domain”.

A word on the Ki: it is the dissociation constant of the complex between target and ligand, obtained from inhibition or displacement. For orientation: Kd means the constant that tells how readily two partners part at equilibrium. A low value points to tighter binding.
